ChEMBL document CHEMBL1142253, “Development of dimeric modulators for anti-apoptotic Bcl-2 proteins” (Bioorg Med Chem Lett, 2008)

Assays:
[1] = Induction of cytochrome c release from mouse liver mitochondria; assay type: functional
In short: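 Mouse liver mitochondria were isolated by differential centrifugation in Tris-MOPS/EGTA/sucrose buffer pH 7.4 and diluted to 1mg/ml in KCl-based buffer. They were incubated 1 hour at 30 °C with increasing compound concentrations, with DMSO kept equal, then pelleted at 13,000g for 10 minutes. Cytochrome c release was assessed, and the concentration giving 50% release was reported.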

[2] = molecular target: Apoptosis regulator Bcl-2 (Homo sapiens, UniProt P10415); assay: Inhibition of Bak peptide binding to human recombinant Bcl2
Apoptosis regulator Bcl-2, sequence (P10415 whole entry): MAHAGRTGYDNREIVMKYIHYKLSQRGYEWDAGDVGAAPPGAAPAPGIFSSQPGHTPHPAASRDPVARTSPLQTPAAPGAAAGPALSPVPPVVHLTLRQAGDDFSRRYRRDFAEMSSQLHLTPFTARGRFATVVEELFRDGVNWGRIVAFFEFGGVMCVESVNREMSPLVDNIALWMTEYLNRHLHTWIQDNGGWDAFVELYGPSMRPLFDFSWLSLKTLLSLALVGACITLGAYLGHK
In short: (§1)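 Fluorescence polarization competition against 50 nM fluorescein-labelled Bak peptide, in PBS pH 7.0 with 1 mM DTT. Protein set for 60% peptide complex: Bcl-2 1000 nM, Bcl-XL 880nM, Bcl-w 1200 nM. Compounds added from 3-fold DMSO stock dilutions (10 mM down). Incubation 1 h at 23 °C, read in mP, peptide-only interference subtracted. Ki fitted from FP change versus competitor concentration.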

[3] = molecular target: T1, Bcl-2-like protein 2 (Homo sapiens, UniProt Q92843); assay: Inhibition of Bak peptide binding to human recombinant Bcl-w; in short: as §1
T1 sequence (Q92843 whole entry): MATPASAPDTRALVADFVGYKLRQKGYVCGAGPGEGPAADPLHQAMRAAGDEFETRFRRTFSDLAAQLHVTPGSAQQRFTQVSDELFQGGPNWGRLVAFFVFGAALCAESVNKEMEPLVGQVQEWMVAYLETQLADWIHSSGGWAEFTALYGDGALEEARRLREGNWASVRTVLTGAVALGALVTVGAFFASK

Compound | IC50 [1] | Ki [2] | Ki [3]
O=C(O)[C@H](Cc1ccccc1)N1C(=O)/C(=C/c2ccc(Br)cc2)SC1=S | 69.1 µM | – | –
O=C(OCCOCCOCCOC(=O)[C@H](Cc1ccccc1)N1C(=O)/C(=C/c2ccc(Br)cc2)SC1=S)[C@H](Cc1ccccc1)N1C(=O)/C(=C/c2ccc(Br)cc2)SC1=S | – | 161 µM | 88.3 µM
CCOC(=O)[C@H](Cc1ccccc1)N1C(=O)/C(=C/c2ccc(Br)cc2)SC1=S | – | 260 µM | 116 µM
O=C(O)[C@H](Cc1ccccc1)N1C(=O)/C(=C/c2ccc(OCCOCCOc3ccc(/C=C4\SC(=S)N([C@@H](Cc5ccccc5)C(=O)O)C4=O)cc3)cc2)SC1=S | – | 4.3 µM | 2.2 µM
O=C(OCCOC(=O)[C@H](Cc1ccccc1)N1C(=O)/C(=C/c2ccc(Br)cc2)SC1=S)[C@H](Cc1ccccc1)N1C(=O)/C(=C/c2ccc(Br)cc2)SC1=S | – | 243 µM | 101 µM
CCOC(=O)[C@H](Cc1ccccc1)N1C(=O)/C(=C/c2ccc(OCOc3ccc(/C=C4\SC(=S)N([C@@H](Cc5ccccc5)C(=O)OCC)C4=O)cc3)cc2)SC1=S | – | 226 µM | 39.2 µM
O=C(O)[C@H](Cc1ccccc1)N1C(=O)/C(=C/c2ccc(OCOc3ccc(/C=C4\SC(=S)N([C@@H](Cc5ccccc5)C(=O)O)C4=O)cc3)cc2)SC1=S | – | 4.3 µM | 2.3 µM

Second part, the molecule after the results:

IC50 [1] | Ki [2] | Ki [3] | Compound
– | 21.2 µM | 13.7 µM | O=C(O)[C@H](Cc1ccccc1)N1C(=O)/C(=C/c2ccc(OCCOCCOCCOc3ccc(/C=C4\SC(=S)N([C@@H](Cc5ccccc5)C(=O)O)C4=O)cc3)cc2)SC1=S
– | > 1000 µM | 99 µM | O=C(OCCOCCOC(=O)[C@H](Cc1ccccc1)N1C(=O)/C(=C/c2ccc(Br)cc2)SC1=S)[C@H](Cc1ccccc1)N1C(=O)/C(=C/c2ccc(Br)cc2)SC1=S
6.1 µM | 1.7 µM | 1.3 µM | O=C(O)[C@H](Cc1ccccc1)N1C(=O)/C(=C/c2ccc(OCCOc3ccc(/C=C4\SC(=S)N([C@@H](Cc5ccccc5)C(=O)O)C4=O)cc3)cc2)SC1=S
